Source: PubChem BioAssay AID2152 (The Scripps Research Institute Molecular Screening Center, 2009)
The whole screen tested about 2,300 compounds, of which about 25 (1%) were called active. This is one part of a sample in which actives are shown more often than they occur.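 The calls were made as follows: active = mean inhibition over three replicate wells above the hit threshold derived in the earlier primary screen (cut at about 45% in these data); inactive = the rest.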

What follows are molecules tested on Hepatitis C virus core protein (core106 dimerization) (assay: blockers of core106 self-association – biochemical, TR-FRET, triplicate, confirmation (AID 2152;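 also: 0% = DMSO wells and 100% = unlabelled core106 competitor control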)). Conditions: TR-FRET GST-/Flag-core106 dimerization, HTRF; at 5 µM; hits give high values.
Method in brief: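 Test system: GST- and Flag-tagged HCV core106 peptides, dimerization via antibody TR-FRET / Amount: 17 nM Flag- plus 13.5 nM GST-core106 / Probe or stimulus: Eu(K)-anti-GST plus XL665-anti-FLAG antibodies / Compound dosing: one 5 µM dose, 0.5% DMSO / Times: 4 h incubation, 22.5 °C / Technique: TR-FRET, 340 nm excitation, 671/617 nm emission / Evaluation: percent inhibition from emission ratio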
`Cc1ccc(C2C(C#N)=C(N)Oc3c2sc2ccccc32)o1` (stereo not given) was tested, and the inhibition was 14% (inactive).
`Cc1sccc1C1C(C#N)=C(N)SC(N)=C1C#N` was tested, and the inhibition was 32.6% (inactive).
`O=c1c2c3nc4ccccc4nc3n(/N=C/c3ccco3)c2ncn1CCC1=CCCCC1` was tested, and the inhibition was 2.56% (inactive).
In the case of `C=CCOc1ccc(-c2nc3c(c(=O)[nH]c(=O)n3Cc3ccccc3)n2CCCOC)cc1`, the inhibition is reported as 3% (inactive).
In the case of `Cc1cc(C)c2nc(-c3ccccn3)cc(C(=O)Nc3ccc(S(=O)(=O)Nc4cc(C)on4)cc3)c2c1`, the inhibition is reported as 14.4% (inactive).
In the case of `O=C1COc2ccc(C(=O)COC(=O)/C=C/c3ccc(Br)o3)cc2N1`, the inhibition is reported as 35.5% (inactive).
In the case of `O=C(Nc1ccc(NC(=S)NC(=O)C(c2ccccc2)c2ccccc2)cc1)c1ccccc1`, the inhibition is reported as 5.69% (inactive).
With `COc1cccc2cc(/C(C)=N/Nc3nc(-c4cc(C)ccc4C)cs3)c(=O)oc12` the inhibition was 16.7% (inactive).
For `CCOC(=O)c1cccc(NC(=O)C2CCCN(c3nnc(N4CCCC4=O)s3)C2)c1` (stereo not given), the inhibition was -7.1% (inactive).
With `COc1ccc(/C=C/C(=O)Nc2cc(C)nn2-c2nc3ccccc3n2Cc2cccc([N+](=O)[O-])c2)cc1` the inhibition was -5.15% (inactive).
`CN(CC(=O)Nc1ccc(F)cc1)C(=O)c1cc(-c2ccco2)nc2ccccc12` was tested, and the inhibition was 13.3% (inactive).
For `O=c1cc(-c2ccccc2Cl)c2c([nH]1)CCC2`, the inhibition was -2.22% (inactive).
In the case of `Cc1ccc(-c2csc(C3=C(O)CN(NC(=O)c4ccc([N+](=O)[O-])cc4)C3=N)n2)cc1`, the inhibition is reported as 6.2% (inactive).
For `Cc1oc(-c2ccc(Cl)cc2)cc1-c1nn2c(-c3ccoc3C)nnc2s1`, the inhibition was 52.5% (active).
For `O=C(NCc1cccnc1)c1ccc(COc2cccc3ccccc23)o1`, the inhibition was 4.61% (inactive).
`O=c1nc2s/c(=C\c3ccco3)c(=O)n2nc1Cc1ccc(F)cc1` was tested, and the inhibition was 14.3% (inactive).
In the case of `COc1ccc(C2CC(c3ccccc3)=NN2c2ccc(/C=N/NC(=O)c3ccncc3)cc2)cc1` (stereo not given), the inhibition is reported as -1.14% (inactive).
In the case of `N#Cc1c(-c2cccc(F)c2)cc(-c2ccccc2)nc1Br`, the inhibition is reported as 9.78% (inactive).
With `CC1(OC(=O)CCc2ccccc2)C(=O)C=C2C=C(c3ccc(C#N)cc3)N(c3ccccc3)C=C2C1=O` (stereo not given) the inhibition was 1.14% (inactive).
With `COc1cccc(/C=N/NC(=O)c2nc(-c3ccccc3)cc(-c3ccccc3)n2)c1` the inhibition was 6.79% (inactive).
In the case of `CCN1C=C(Cc2cccs2)C2=C(C1)C(c1cccs1)C(C#N)=C(N)O2` (stereo not given), the inhibition is reported as -3.27% (inactive).
`CC1(O)C(=O)C=C2C=C(c3ccc(C#N)cc3)OC=C2C1=O` (stereo not given) was tested, and the inhibition was 55% (active).
With `Cc1ccc(Cc2c(C)nc3nc(SCC(=O)NCCCN4CCCCCC4)nn3c2C)cc1` the inhibition was 89.8% (active).
For `Cc1ccc(-c2cc(C(F)F)n3ncc(C(=O)Nc4c(C)nn(Cc5ccccc5Cl)c4C)c3n2)cc1`, the inhibition was 0.26% (inactive).
In the case of `O=C(CN1CCN(c2ccc(F)cc2)CC1)NC(=O)NCc1ccco1`, the inhibition is reported as -6.85% (inactive).
For `Cc1ccc(NC(=O)Nc2nnc(Cc3ccc([N+](=O)[O-])cc3)s2)cc1`, the inhibition was 6.61% (inactive).
With `Cc1ccc2nc(/C(C#N)=C\c3ccc(Oc4ccc(C(F)(F)F)cc4[N+](=O)[O-])cc3)[nH]c2c1` the inhibition was -6.22% (inactive).
For `Cc1ccc(NC(=O)N(Cc2ccc3c(c2)OCO3)Cc2cc3cc4c(cc3[nH]c2=O)OCCO4)cc1`, the inhibition was 2.67% (inactive).
With `CCCN(CCC)C(=O)c1cc(-c2ccc3c(c2)OCO3)nc2ccccc12` the inhibition was -2.46% (inactive).
`Cc1cccc(N2CSC3=C(C#N)C(c4ccc(C)o4)CC(=O)N3C2)c1` (stereo not given) was tested, and the inhibition was 50.5% (active).
In the case of `CCOc1cc(/C=N/NC(N)=O)cc(Br)c1OCC(=O)Nc1cccc2ccccc12`, the inhibition is reported as 2.46% (inactive).
In the case of `O=C(COc1ccccc1)Nc1ccc(-c2nnc(-c3ccco3)o2)cc1`, the inhibition is reported as 21.3% (inactive).
For `CCCCc1nc2sc3c(SCC(=O)NCc4ccco4)ncnc3c2c2c1CCC2`, the inhibition was 52.8% (active).
For `Cc1csc(SCC(=O)Nc2sc3c(c2C#N)CCC3)n1`, the inhibition was -4.85% (inactive).
In the case of `O=C(COC(=O)/C=C/c1ccc(Br)o1)Nc1ccc2[nH]c(=O)[nH]c2c1`, the inhibition is reported as 24.5% (inactive).
For `CN(Cc1ccccc1)C(=O)C1CCN(S(=O)(=O)c2ccc3nc4c(c(C(=O)O)c3c2)CCCC4)CC1`, the inhibition was 3.04% (inactive).
`CCCCN(C(=O)c1cc(-c2ccco2)nc2ccccc12)c1c(N)n(CCCC)c(=O)[nH]c1=O` was tested, and the inhibition was -1.63% (inactive).
For `COc1cccc(-n2c(SCC(=O)Nc3cc(C)on3)nc3c([nH]c4ccccc43)c2=O)c1`, the inhibition was -2.22% (inactive).
`Cc1ccc(NC(=O)c2cc(-c3ccc(C)o3)nc3ccccc23)cc1` was tested, and the inhibition was -0.19% (inactive).
`O=C(NCc1ccco1)C1Cc2ccccc2CN1S(=O)(=O)c1ccccc1F` (stereo not given) was tested, and the inhibition was 18.4% (inactive).
With `COc1ccc(C=O)cc1COc1ccc(F)cc1F` the inhibition was -6.06% (inactive).
With `N#Cc1ccc(C23CC4(C2)[C@H](CN(P(=O)(c2ccccc2)c2ccccc2)[C@@H]4c2ccccc2)C3c2ccc(Cl)nc2)cc1` (stereo not given in full) the inhibition was 8.04% (inactive).
For `Cc1ccccc1N1CC(C(=O)Nc2nnc(SCc3ccccn3)s2)CC1=O` (stereo not given), the inhibition was 0.24% (inactive).
With `CS(=O)(=O)N1CCc2cc(-c3csc(NC(=O)C(c4ccccc4)c4ccccc4)n3)ccc21` the inhibition was -5% (inactive).
With `Cc1cccc(N(C)S(=O)(=O)c2ccc3c(c2)C(C)(C)C(=O)N3C)c1` the inhibition was 4.84% (inactive).
In the case of `O=C1C2C3C=CC(C4CC34)C2C(=O)N1/N=C/c1ccc(-c2ccc(Cl)cc2[N+](=O)[O-])o1` (stereo not given), the inhibition is reported as -5.46% (inactive).
For `COc1ccc(-c2cc(C(=O)Nc3sc4c(c3C#N)CCCC4)c3ccccc3n2)cc1OC`, the inhibition was -1.02% (inactive).
`Cc1ccc(Cn2c(SCC(=O)Nc3cc(C)on3)nc3ccccc3c2=O)cc1` was tested, and the inhibition was 9.61% (inactive).
`O=C1CC(c2ccco2)Cc2nc(N3CCc4ccccc4C3)ncc21` (stereo not given) was tested, and the inhibition was 0.9% (inactive).
For `C/C=C\C=C/C(=O)Nc1cccc(C2=NOC3(C2)C[C@@H](C(N)=O)N(C(=O)/C=C/CC)C3)c1` (stereo not given in full), the inhibition was 5.44% (inactive).
In the case of `CC(C)(C)c1nnc2sc(SC/C(O)=C(\C#N)c3nc4ccccc4[nH]3)nn2c1=O`, the inhibition is reported as 0.37% (inactive).
For `COC(=O)/C=c1/s/c(=C(\C#N)C(=O)NCc2ccco2)n(-c2ccc(C)cc2)c1=O`, the inhibition was -4.05% (inactive).
For `CC(=O)Oc1ccc(C(=O)[C@H]2[C@H]3C(=O)N(c4ccccc4)C(=O)[C@H]3[C@@H]3C=CC=NN32)cc1`, the inhibition was -1.31% (inactive).
For `COc1cccc(NC(=S)Nc2cc(C)cc(C)n2)c1`, the inhibition was 72.9% (active).
For `Cc1cc(Br)c2nc3c(c(C(=O)O)c2c1)CCCCC3`, the inhibition was 46.4% (active).
For `COC(=O)c1ccc(Oc2coc3cc(OCc4cnn(-c5ccccc5)c4)ccc3c2=O)cc1`, the inhibition was -4.6% (inactive).
`Cc1cc(C#N)c(C)n1-c1cc(S(=O)(=O)N2CCOCC2)ccc1N1CCCC1` was tested, and the inhibition was 2.12% (inactive).
For `Cn1c(SCC(=O)Nc2sccc2C#N)nnc1-c1ccccc1`, the inhibition was -0.16% (inactive).
In the case of `COc1ccccc1/C=C/C=c1\sc2nc(=O)c(Cc3ccccc3)nn2c1=O`, the inhibition is reported as 46.4% (active).
With `O=C(Nc1ccc(N2CCCC2)c(Cl)c1)c1ccc2c(c1)OCCO2` the inhibition was -0.93% (inactive).
With `CC(C)Cc1nc(N2CCN(C(=O)c3ccco3)CC2)c(C#N)c2c1CCC2` the inhibition was -9.13% (inactive).
`CC1Cc2ccccc2N1Cc1cc(=O)n2ccsc2n1` (stereo not given) was tested, and the inhibition was 3.14% (inactive).
In the case of `O=C(/C=C/c1ccc(Br)o1)OCc1nc2ccsc2c(=O)[nH]1`, the inhibition is reported as 46% (active).
With `Cc1cc(C)c(S(=O)(=O)N2CCOC2CNC(=O)C(=O)NCCc2ccc(S(N)(=O)=O)cc2)c(C)c1` (stereo not given) the inhibition was -0.31% (inactive).
`O=[N+]([O-])c1ccc(Oc2cc(NC3CCCCCCC3)c([N+](=O)[O-])cc2[N+](=O)[O-])cc1` was tested, and the inhibition was -0.42% (inactive).
In the case of `Cc1cccc(N2CC(C(=O)Nc3nnc(SCC(=O)N4CCOCC4)s3)CC2=O)c1` (stereo not given), the inhibition is reported as 11.4% (inactive).
For `Cc1[nH]c2ccccc2c1CCNC(=O)c1ccc2c(c1[N+](=O)[O-])C(=O)c1ccccc1C2=O`, the inhibition was -6.67% (inactive).
`N#CC1=C(N)SC(N)=C(C#N)C1CCc1ccccc1` was tested, and the inhibition was -1.8% (inactive).
For `CCn1cc([N+](=O)[O-])c(C(=O)N2N=C(c3cccc4ccccc34)CC2c2ccccc2O)n1` (stereo not given), the inhibition was 7.15% (inactive).
In the case of `O=C(c1cc(-c2ccccn2)nc2ccc(Br)cc12)N1CCN(S(=O)(=O)c2ccccc2)CC1`, the inhibition is reported as 17% (inactive).
With `COc1ccc(NC(=O)NNC(=O)COc2ccc3cc(Br)ccc3c2)c(OC)c1` the inhibition was 0.29% (inactive).
For `CN(CC(=O)Nc1sccc1C#N)C1CCCCC1`, the inhibition was 6.43% (inactive).
With `N#Cc1ccsc1NC(=O)COc1ccc(-c2nnco2)cc1` the inhibition was 3.2% (inactive).
`O=C(Nc1ccccc1)c1ccc(Nc2c([N+](=O)[O-])cc([N+](=O)[O-])c3ccccc23)cc1` was tested, and the inhibition was 1.02% (inactive).
In the case of `Cc1oc(-c2ccc(F)cc2)cc1-c1nn2c(-c3ccoc3C)nnc2s1`, the inhibition is reported as 20.6% (inactive).
With `O=C(O)CCC(=O)N1N=C(c2cccs2)CC1c1cn(-c2ccccc2)nc1-c1ccccc1` (stereo not given) the inhibition was 7.42% (inactive).
For `COc1ccc2c(c1[N+](=O)[O-])CCC/C2=N/OC(=O)c1ccccc1SC`, the inhibition was -1.21% (inactive).
With `N#CC(=C1CCCC1)c1nc(-c2ccccc2O)cs1` the inhibition was -2% (inactive).
For `Cc1ccc(Cn2c(C(C)Nc3nc(-c4ccc(Cl)c([N+](=O)[O-])c4)cs3)nc3cc(C(F)(F)F)ccc32)cc1` (stereo not given), the inhibition was 5.29% (inactive).
In the case of `COc1ccc(CC(=O)Nc2ccc(-c3nnc(-c4ccccc4)o3)cc2)cc1`, the inhibition is reported as 11.4% (inactive).
With `COc1ccccc1NC(=O)c1ccc(SCC(=O)NCc2ccccc2Cl)c([N+](=O)[O-])c1` the inhibition was -1.75% (inactive).
In the case of `O=C(Nc1ccc2c(c1)OCO2)c1cc(-c2cccnc2)nc2ccccc12`, the inhibition is reported as -0.48% (inactive).
`CN(C)c1ccc(/C=C/C=C2/SC(=S)N(c3ccccc3)C2=O)cc1` was tested, and the inhibition was -12.6% (inactive).
For `CN1CCc2c(sc3c2c(=O)n(-c2ccccc2)c2nnc(SCc4ccccc4)n32)C1`, the inhibition was 3.83% (inactive).
In the case of `CCN(CC)c1cc2nc(C)n(Cc3ccccc3)c(=O)c2cc1NC(=O)C1CC1`, the inhibition is reported as 3.07% (inactive).
